Laboratory results published in ChEMBL document CHEMBL1671842, “Synthesis and antibacterial activity of a novel class of 15-membered macrolide antibiotics, "11a-azalides"” (2011).
≈ marks a conversion by molar mass, not a printed value.

Assays:
Streptococcus pneumoniae [1] = test: Antibacterial activity against erythromycin-resistant Streptococcus pneumoniae 205; type: functional
Method in brief: (§1)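 MIC by broth microdilution following CLSI (formerly NCCLS) guidelines for S. pneumoniae.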

Streptococcus pneumoniae [2] = test: Antibacterial activity against erythromycin-susceptible Streptococcus pneumoniae ATCC 49619; type: functional; method in brief: as §1

CO[C@]1(C)C[C@H](O[C@H]2[C@H](C)[C@@H](O[C@@H]3O[C@H](C)C[C@H](N(C)C)[C@H]3O)[C@@](C)(O)C[C@@H](C)[C@H](O)[C@H](C)CN(C)CCOC(=O)[C@@H]2C)O[C@@H](C)[C@@H]1O
MIC (Streptococcus pneumoniae [1]): > 128 µg/mL
MIC (Streptococcus pneumoniae [2]): 4 µg/mL (≈ 5.79 µM)

CO[C@]1(C)C[C@H](O[C@H]2[C@H](C)[C@@H](O[C@@H]3O[C@H](C)C[C@H](N(C)C)[C@H]3O)[C@@](C)(O)C[C@@H](C)[C@H](O)[C@H](C)CN(C)[C@@H](COCc3ccccc3)COC(=O)[C@@H]2C)O[C@@H](C)[C@@H]1O
MIC (Streptococcus pneumoniae [1]): 128 µg/mL (≈ 158 µM)
MIC (Streptococcus pneumoniae [2]): 2 µg/mL (≈ 2.47 µM)

CO[C@]1(C)C[C@H](O[C@H]2[C@H](C)[C@@H](O[C@@H]3O[C@H](C)C[C@H](N(C)C)[C@H]3O)[C@@](C)(O)C[C@@H](C)[C@H](O)[C@H](C)CN(C)C[C@@H](COCc3ccccc3)OC(=O)[C@@H]2C)O[C@@H](C)[C@@H]1O
MIC (Streptococcus pneumoniae [1]): 64 µg/mL (≈ 78.9 µM)
MIC (Streptococcus pneumoniae [2]): 1 µg/mL (≈ 1.23 µM)

CO[C@]1(C)C[C@H](O[C@H]2[C@H](C)[C@@H](O[C@@H]3O[C@H](C)C[C@H](N(C)C)[C@H]3O)[C@@](C)(O)C[C@@H](C)[C@H](O)[C@H](C)CN(C)C[C@H](COCc3ccccc3)OC(=O)[C@@H]2C)O[C@@H](C)[C@@H]1O
MIC (Streptococcus pneumoniae [1]): 32 µg/mL (≈ 39.5 µM)
MIC (Streptococcus pneumoniae [2]): 0.12 µg/mL (≈ 0.148 µM)

CC[C@H]1OC(=O)[C@H](C)[C@@H](O[C@H]2C[C@@](C)(OC)[C@@H](O)[C@H](C)O2)[C@H](C)[C@@H](O[C@@H]2O[C@H](C)C[C@H](N(C)C)[C@H]2O)[C@](C)(OC)C[C@@H](C)C(=O)[C@H](C)[C@@H](O)[C@]1(C)O [CLARITHROMYCIN]
MIC (Streptococcus pneumoniae [1]): > 128 µg/mL
MIC (Streptococcus pneumoniae [2]): 0.03 µg/mL (≈ 0.0401 µM)
